Experimental data gathered from unrelated publications.
In brackets after ≈: the same amount, converted by molar mass.

CC[C@@H]1C(=O)N(C)c2cnc(Nc3ccc(C(=O)N[C@H]4CC[C@H](N5CCN(CC6CC6)CC5)CC4)cc3OC)nc2N1C(C)C — MIC (Staphylococcus aureus; microbial growth; NCTC8325): > 30 µM
O=C(O)CN1C(=O)/C(=C/c2ccc(-c3ccc(N(c4ccccc4)c4ccccc4)cc3)cc2)SC1=S — MBC (Staphylococcus aureus; microbial killing, broth dilution; ATCC25923): 31.3 µg/mL (≈ 59.9 µM)
COc1ccc2nc(-n3nc(CC(C)C)c4c3-c3ccccc3C4=O)sc2c1 — inhibition zone (Staphylococcus aureus; microbial growth, well diffusion; NCIM5021; 250 µg/mL): 12 mm
O=C1c2ccccc2-c2n[nH]c3cccc1c23 — MIC (Staphylococcus aureus; microbial growth; NCTC8325): > 30 µM
c1ccc(-c2ccc(Nc3nccc(NC4CCCCC4)n3)cc2)nc1 — EC50 (MV4-11; cell growth or viability, ATP luminescence; 72 h): 41 nM
Cc1ccc2nc(-n3nc(C(C)C)c4c3-c3ccccc3C4=O)sc2c1 — inhibition zone (Staphylococcus aureus; microbial growth, well diffusion; NCIM5021; 250 µg/mL): 13 mm
CC(C)Nc1ccnc(Nc2cccc(-c3ncco3)c2)n1 — EC50 (MV4-11; cell growth or viability, ATP luminescence; 72 h): 1060 nM
Cn1cnc(-c2cc3nccc(Oc4ccc(NC(=S)NC(=O)Cc5ccccc5)cc4F)c3s2)c1 — MIC (Staphylococcus aureus; microbial growth; NCTC8325): > 30 µM
CC(C)Cc1nn(-c2nc3ccc(Br)cc3s2)c2c1C(=O)c1ccccc1-2 — inhibition zone (Staphylococcus aureus; microbial growth, well diffusion; NCIM5021; 1000 µg/mL): 21 mm
c1cc(Nc2nccc(NC3CCCCC3)n2)cc(-c2cc[nH]n2)c1 — EC50 (MV4-11; cell growth or viability, ATP luminescence; 72 h): > 14000 nM
O=C1NC(=S)N/C1=C\c1c2ccccc2c(-c2ccc(N(c3ccccc3)c3ccccc3)cc2)c2ccccc12 — MBC (Micrococcus luteus; microbial killing, broth dilution; ATCC10240): > 1000 µg/mL
Cc1nn(-c2nc3ccc(Br)cc3s2)c2c1C(=O)c1ccccc1-2 — inhibition zone (Staphylococcus aureus; microbial growth, well diffusion; NCIM5021; 250 µg/mL): 11 mm
O=C1NC(=S)S/C1=C\c1ccc(-c2ccc(N(c3ccccc3)c3ccccc3)cc2)c2ccccc12 — MBC (Micrococcus luteus; microbial killing, broth dilution; ATCC10240): > 1000 µg/mL
CCN1CCN(Cc2ccc(-c3cc4c(N[C@H](C)c5ccccc5)ncnc4[nH]3)cc2)CC1 — MIC (Staphylococcus aureus; microbial growth; NCTC8325): > 30 µM
CC(C)c1nn(-c2nc3ccc(Br)cc3s2)c2c1C(=O)c1ccccc1-2 — inhibition zone (Staphylococcus aureus; microbial growth, well diffusion; NCIM5021; 125 µg/mL): 11 mm
O=C1NC(=O)[C@@H](c2cn3c4c(cccc24)CCC3)[C@@H]1c1c[nH]c2ccccc12 — MIC (Staphylococcus aureus; microbial growth; NCTC8325): > 30 µM
CC(C)c1nn(-c2nc3ccc(Cl)cc3s2)c2c1C(=O)c1ccccc1-2 — inhibition zone (Staphylococcus aureus; microbial growth, well diffusion; NCIM5021; 250 µg/mL): 11 mm
O=S(=O)(c1cccc2cnccc12)N1CCCNCC1 — MIC (Staphylococcus aureus; microbial growth; NCTC8325): > 30 µM
c1cncc(-c2cccc(Nc3nccc(NC4CC4)n3)c2)c1 — EC50 (MV4-11; cell growth or viability, ATP luminescence; 72 h): 141 nM
